Laboratory results: ChEMBL document CHEMBL1127081, “Synthesis of 2,4-disubstituted thiazoles and selenazoles as potential antifilarial and antitumor agents. 2. 2-Arylamido and 2-alkylamido derivatives of 2-amino-4-(isothiocyanatomethyl)thiazole and 2-amino-4-(isothiocyanatomethyl)selenazole” (J Med Chem, 1993)
Calls of active or inactive are those of the source. No cut-off for these calls is given here.

Experiments:
L1210 [1] = assay: Screen growth rate of L1210 leukemic cells in the presence of compound at 100 uM expressed as percent of control; format: functional, Mus musculus
Method in brief: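 L1210 cells grown in static suspension at 38 °C in Fischer's medium with continuous 100 μM compound for 3 days. Growth rate = ratio of control to treated population doubling time, expressed as % of control; if growth slowed, the final rate over the 3-day period was used.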

L1210 [2] = assay: Compound was tested in vitro for antiproliferative activity against L1210 leukemic cells; format: functional, cell-based; conditions: Mus musculus
Method in brief: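 Mouse L1210 leukemia cells grown in static suspension culture at 38 °C in Fischer's medium. Cells were exposed continuously to a range of concentrations for 3 days. Growth rate = control doubling time / treated doubling time, as % of control; the final rate was used if growth slowed. IC50 = concentration reducing growth rate to 50% of control.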

Acanthocheilonema viteae = assay: Antifilarial activity against adult worm of A. viteae in jirds at 100 mg/kg x 5 days administered subcutaneously; No activity; format: functional, organism-based; design: dose 100 mg/kg
Brugia pahangi = assay: Compound tested for anti-filarial activity against adult worm of Brugia pahangi in jirds at 100 mg/kg x 5 days administered subcutaneously; No activity; format: functional, organism-based; design: dose 100 mg/kg
L1210 [3] = assay: Compound was tested in vitro for antiproliferative activity against L1210 leukemic cells; No significant inhibition; format: functional, cell-based, Mus musculus
[4] = target: GMP synthase [glutamine-hydrolyzing] (Mus musculus, UniProt Q3THK7); assay: In vitro inhibitory activity against partially purified GMP synthetase in L1210 cells
GMP synthase [glutamine-hydrolyzing], sequence (Q3THK7 whole entry): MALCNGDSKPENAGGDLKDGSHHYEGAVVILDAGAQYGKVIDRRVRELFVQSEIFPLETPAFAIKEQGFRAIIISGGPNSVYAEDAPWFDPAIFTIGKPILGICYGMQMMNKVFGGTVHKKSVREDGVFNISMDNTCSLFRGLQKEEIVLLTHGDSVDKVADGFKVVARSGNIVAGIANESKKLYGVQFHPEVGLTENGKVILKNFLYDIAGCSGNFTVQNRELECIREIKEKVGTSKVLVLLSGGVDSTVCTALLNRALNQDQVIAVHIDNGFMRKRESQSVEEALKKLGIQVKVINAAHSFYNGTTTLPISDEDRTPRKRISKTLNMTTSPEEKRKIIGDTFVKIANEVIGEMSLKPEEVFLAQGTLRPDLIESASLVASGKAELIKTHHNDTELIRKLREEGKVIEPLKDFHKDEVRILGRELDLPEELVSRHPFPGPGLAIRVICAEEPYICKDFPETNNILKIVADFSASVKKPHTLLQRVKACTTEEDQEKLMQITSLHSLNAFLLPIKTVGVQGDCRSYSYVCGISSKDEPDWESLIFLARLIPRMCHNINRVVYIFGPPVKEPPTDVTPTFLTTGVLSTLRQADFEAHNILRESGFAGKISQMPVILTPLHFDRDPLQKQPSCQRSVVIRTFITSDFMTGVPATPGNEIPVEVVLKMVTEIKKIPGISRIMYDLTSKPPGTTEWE

SMILES | IC50 (L1210 [2]) [µM] | IC50 [4] [µM] | GR (L1210 [1]) [%] | Activity (Acanthocheilonema viteae) | Activity (Brugia pahangi) | IC50 (L1210 [3])
CC(C)C(=O)Nc1nc(CN=C=S)cs1 | 8.2 |  | 0 | inactive | inactive | 
CCC(=O)Nc1nc(CN=C=S)c[se]1 | 3.5 |  | 0 | inactive | inactive | 
Nc1nc(CN=C=S)cs1 | 26 |  | 0 | inactive | inactive | 
CC(=O)Nc1nc(CCl)c[se]1 | > 100 |  | 65 | inactive | inactive | 
O=C(Nc1nc(CN=C=S)cs1)C(F)(F)F |  |  | 20 | inactive | inactive | 
O=C(Nc1nc(CCl)cs1)c1ccccc1 |  |  | 100 | inactive | inactive | Not Active
CCC(=O)Nc1nc(CN=C=S)cs1 | 6.8 |  | 0 | inactive | inactive | 
COC(=O)Nc1nc(CN=C=S)cs1 |  |  |  | inactive | inactive | 
CC(=O)Nc1nc(CCl)cs1 | > 100 |  | 75 | inactive | inactive | 
O=C(Nc1nc(CN=C=S)c[se]1)c1ccccc1 | 0.9 |  | 13 | inactive | inactive | 
CC(C)(C)C(=O)Nc1nc(CN=C=S)cs1 | 4.3 |  | 28 | inactive | inactive | 
O=C(Nc1nc(CCl)c[se]1)c1ccccc1 |  |  | 101 | inactive | inactive | Not Active
CC(C)C(=O)Nc1nc(CN=C=S)c[se]1 | 28 |  | 0 | inactive | inactive | 
CC(C)(C)C(=O)Nc1nc(CN=C=S)c[se]1 | 18 |  | 0 | inactive | inactive | 
Nc1nc(CN=C=S)c[se]1 | 21 |  | 0 | inactive | inactive | 
CC(=O)Nc1nc(CN=C=S)c[se]1 | 30 |  | 14 | inactive | inactive | 

The next lines start with results.

IC50 (L1210 [2]) [µM] | IC50 [4] [µM] | SMILES | GR (L1210 [1]) [%] | Activity (Acanthocheilonema viteae) | Activity (Brugia pahangi) | IC50 (L1210 [3])
5.2 |  | CC(=O)Nc1nc(CN=C=S)cs1 | 1 | inactive | inactive | 
0.5 |  | O=C(Nc1nc(CN=C=S)cs1)c1ccc(C(F)(F)F)cc1 | 0 | inactive | inactive | 
1.1 |  | O=C(Nc1nc(CN=C=S)cs1)c1ccc(F)cc1 | 0 | inactive | inactive | 
> 100 |  | CC(C)(C)c1ccc(C(=O)Nc2nc(CN=C=S)cs2)cc1 | 72 | inactive | inactive | 
0.82 |  | O=C(Nc1nc(CN=C=S)cs1)c1ccc(Cl)c(Cl)c1 | 0 | inactive | inactive | 
0.44 |  | COc1ccc(C(=O)Nc2nc(CN=C=S)cs2)cc1 | 0 | inactive | inactive | 
0.22 |  | O=C(Nc1nc(CN=C=S)cs1)c1ccc(Cl)cc1 | 0 | inactive | inactive | 
0.2 | 0.35 | O=C(Nc1nc(CN=C=S)cs1)c1ccccc1 | 0 | inactive | inactive | 
0.48 |  | Cc1ccc(C(=O)Nc2nc(CN=C=S)cs2)cc1 | 25 | inactive | inactive | 
